Screening data: PubChem, Broad Institute
PGC1a acetyl up: compounds raising PGC1a acetylation signal, primary screen, PGC1a modulator project, cell-based, U2OS, AlphaScreen, signal-increasing mode; overnight; activation, % at 15.6 µM; hit rate 0.21% among 350,000; AID 651723, 2012;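 active = every replicate reaching activation of at least 50%, whatever the mean replicate activation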;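 note: hits raise the AlphaScreen acetylation signal above neutral controls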
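System – flag-PGC1a/GCN5 U2OS cells · Quantity – 7000 U2OS cells per well · Signal – AlphaScreen proximity luminescence, anti-acetyl-lysine antibody · Schedule – overnight compound treatment, 37 °C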
A number is an active result; n = inactive. The full list was thinned out, with hits kept by preference.

SMILES	PGC1a acetyl up
COc1ccc2nc(N3CCCC(C(=O)NCCCN4CCN(C)CC4)C3)sc2c1 (configuration not stated)	n
Cc1ccccc1Nc1ncnc2c1cnn2-c1ccccc1	n
CCCCC(O)(CCCC)C(=O)N/N=C(\C)c1ccc(Cl)cc1	n
O=C(O)/C=C/c1cnc[nH]1	n
C[C@@H]1CN([C@@H](C)CO)C(=O)c2cc(NS(C)(=O)=O)ccc2O[C@@H](C)CCCCO[C@H]1CN(C)C(=O)Nc1ccc(F)cc1	n
COc1ccccc1C1c2c(C)nn(-c3ccccc3)c2NC(=O)C1NC(=O)c1ccccc1 (configuration not stated)	n
Cc1ccccc1NC1=C/C(=N\S(=O)(=O)c2cccs2)c2ccccc2C1=O	n
COC(=O)[C@]1(Cc2ccccc2)N=C(c2ccc(OCCCO)cc2)O[C@@H]1c1ccccc1CN=[N+]=[N-]	101
O=C1C(N2CCOCC2)=C(n2nnc3ccccc32)C(=O)c2ccccc21	n
Cc1cccc(NC(=O)c2ccc([N+](=O)[O-])o2)n1	66
O=Nc1c(-c2c(O)[nH]c3cc(Br)ccc23)[nH]c2ccccc12	258
O=C(N/N=C\c1cccc([N+](=O)[O-])c1O)C1COc2ccccc2O1 (configuration not stated)	75
COc1cccc(C2c3[nH]c4ccccc4c3CCN2Cc2cnc(C)s2)c1OC (configuration not stated)	70
CC(C)OC(=O)CSc1nc2cccnc2n1-c1ccc(F)cc1	53
Cc1sc2ncnc(N3CCC(C(=O)NNC(=O)COc4ccc(Cl)cc4)CC3)c2c1C	n
Cn1nnnc1Sc1ncnc2scc(-c3cc4ccccc4o3)c12	106
C[C@@H]1CN([C@@H](C)CO)C(=O)c2c(c3ccccc3n2C)-c2ccccc2CO[C@@H]1CN(C)C(=O)c1cc(Cl)cc(Cl)c1	96
COC(=O)c1cccc(NC(=O)CSc2nc3cccnc3n2C)c1	n
Cc1nc2ncnn2c(C)c1CCC(=O)N1CCN(c2ccccn2)CC1	n
O=C(Nc1cccc(NC(=O)c2cccs2)c1)c1ccc([N+](=O)[O-])o1	94
CC(=O)Nc1ccc(Sc2ccc([N+](=O)[O-])o2)cc1	438
CC(/C=C1\SC(=O)N(CCCC(=O)O)C1=O)=C\c1ccccc1	n
CC(C)CC#Cc1ccc2c(c1)O[C@@H](CN(C)Cc1ccc3c(c1)OCO3)[C@H](C)CN([C@H](C)CO)S2(=O)=O	n
O=C1CCCc2ccccc2N1Cc1ccc(Cl)cc1Cl	n
COc1ccc(-c2cnc3c(c2)C(=O)N([C@H](C)CO)C[C@@H](C)[C@H](CN(C)C(=O)C2CCC2)O3)cc1	n
SMILES	PGC1a acetyl up
CCOC(=O)N1C/C(=C\c2ccccc2)C(=O)/C(=C/c2ccccc2)C1	497
O=C(c1ccc(NC(=O)C2(c3ccccc3)CCOCC2)cc1)N1CCOCC1	n
CC(NS(=O)(=O)c1ccccc1Cl)C1CC2CCC1C2 (configuration not stated)	102
C[C@@H]1CCCCO[C@H](CN(C)Cc2ccc(C(F)(F)F)cc2)[C@H](C)CN([C@H](C)CO)C(=O)c2cc(NC(=O)Cc3ccccc3)ccc2O1	n
Cc1[nH]c2ccccc2c1/C=N/Nc1nc2ccccc2[nH]1	80
COc1ccc(C(=O)N/C(=C/c2cccs2)C(=O)NC(C)(C)C)cc1OC	n
Cn1nnnc1Sc1ncnc2scc(-c3ccc(C#N)cc3)c12	74
CSCCC(NC(=O)OC(C)(C)C)C(=O)Oc1ccc2c(=O)c(-c3ccc4c(c3)OCCO4)coc2c1 (configuration not stated)	73
C[C@H]1CCCCO[C@H](CN(C)C(=O)Nc2cccc3ccccc23)[C@@H](C)CN([C@@H](C)CO)C(=O)c2cc(N(C)C)ccc2O1	65
O=S(=O)(Nc1cc(Sc2ncn[nH]2)c(O)c2ccccc12)c1ccccc1	n
CCOCCCNC(=O)C1CCN(C(=O)Nc2ccc(C)cc2)CC1	n
O=C(/C(=C/O)N=Nc1ccccc1)c1ccco1	n
NC(=O)c1ccccc1NC(=O)/C=C/C(=O)O	62
CCOC(=O)C(=CNc1ccc(C)cc1C)C(=O)OCC	n
Cc1cccc(S(=O)(=O)N(C)C[C@@H]2OCc3cn(nn3)CCCC(=O)N([C@H](C)CO)C[C@H]2C)c1	n
Cc1cccc(-c2ccc(C3[C@@H]4CN(C(=O)C5CCCCC5)C[C@H]3N4)cc2)c1 (some centres not stated)	74
COc1cccc(NC(=O)N2CCN(c3cccc(C)c3)C(C)C2)c1 (configuration not stated)	n
CC(C)C(=O)Nc1cccc(NC(=S)NC(=O)c2ccc([N+](=O)[O-])cc2)c1	n
CN(C)CC(O)c1ccc(C=Cc2ccc(Cl)cc2)cc1 (configuration not stated)	n
COc1ccc(-n2nc(C#N)c(Cl)cc2=O)cc1	n
COc1ccc(C2=NOC(C(=O)Nc3cccnc3)C2)cc1 (configuration not stated)	64
CCN1/C(=C/C(C)=C/c2sc3ccccc3[n+]2CC)Sc2ccccc21	98
CCOC(=O)C1=Nc2ccccc2C1=[N+]=[N-]	n
CC1CCCN(S(=O)(=O)c2ccc3c(c2)n(C)c(=O)c(=O)n3C)C1 (configuration not stated)	n
N#Cc1c(C#N)c(O)c2ccccc2c1O	n
SMILES	PGC1a acetyl up
COc1ccc(C(=O)NCCCSC)cc1OC1CCN(C(C)C)CC1	n
CC(=O)Nc1cccc(-c2ccnc3c2CC(C)(C(=O)Nc2ccc(C(C)C)cc2)O3)c1 (configuration not stated)	70
CC(=O)Nc1ccc2c(CSc3nncs3)cc(=O)oc2c1	n
Cc1noc(C)c1S(=O)(=O)Nc1ccc2c(c1)C(=O)N([C@H](C)CO)C[C@H](C)[C@H](CN(C)C(=O)c1ccncc1)OCCCC[C@@H](C)O2	n
CCC(=O)N1CCN(c2ccc(Cl)cc2NC(=O)c2ccc([N+](=O)[O-])o2)CC1	62
Cc1ccc(C(=O)N2CCN(c3ncccn3)CC2)cc1	n
C/C(=N\Nc1nc(C)cc(=O)[nH]1)C1CC1	n
CN(NC(=O)c1ccccc1)C1=NS(=O)(=O)c2ccccc21	n
CC(=O)N(Cc1ccc(F)cc1)C1=C(NCCc2ccccc2)C(=O)c2ccccc2C1=O	n
O=C1CN(C(=O)COC(=O)/C=C/c2ccco2)c2ccccc2N1	n
Cc1noc(C)c1S(=O)(=O)N(C)C[C@H]1Oc2ccc(NC(=O)Nc3ccccc3)cc2CC(=O)N([C@H](C)CO)C[C@H]1C	n
Cc1c(Nc2cc(Cl)c3nonc3c2[N+](=O)[O-])c(=O)n(-c2ccccc2)n1C	n
CCC1(CC)Cc2ccccc2-c2nc(CN(C)C)[nH]c(=O)c21	53
O=C(CSc1nc2ccccc2c(=O)n1CC1CCCO1)N1CCN(c2ccccc2)CC1 (configuration not stated)	n
Cc1ccc(CC2(C)C(=O)Nc3c(Cl)ccc(Cl)c32)cc1 (configuration not stated)	159
C[C@H]1CN([C@@H](C)CO)C(=O)c2cccc(NC(=O)c3nc4ccccc4s3)c2O[C@H]1CN(C)Cc1ccc(C(=O)Nc2ccccc2N)cc1	104
